Shn3 3UTR inh: Schnurri-3 reporter inhibition in Clone20 osteoblasts; Clone20 osteoblast Shn3 3'UTR firefly luciferase, 24 h; inhibition, % at 12.5 µM; actives 0.52% (n = 360,000);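 active means mean inhibition of at least 75% with every replicate also reaching 75%; inconclusive means mean inhibition at least 75% but some replicate below; inactive means mean inhibition below 75%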;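 further: 0% = median of neutral control wells and 100% = pilot-screen positive control compound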
PAX8 reporter: lowers PAX8-driven luciferase in RMG-I cells; RMG-I TPO-luciferase reporter, SteadyGlo, 24 h; inhibition, % at 12.6 µM; actives 1.2% (n = 360,000); AID 652154;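 active means mean replicate inhibition at least 60% with every replicate also reaching 60%; inconclusive means only one of the two criteria is met; inactive means mean below 60% and not all replicates reaching 60%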;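 further: luciferase light reporting Pax8 driven TPO promoter activity; plate controls were median of neutral control wells for no effect and mitoxantrone controls for full effect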
EBV LMP1 NFkB: Epstein-Barr LMP1 NF-kappaB reporter inhibition. inhibition, % at 12.5 µM. AID 504558. actives 0.69% (n = 350,000). LMP1-induced NF-kappaB luciferase reporter cells, luminescence; in the data active means inhibition above about 41%; inconclusive means no clear call, values can overlap the other calls;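 further: 0% = neutral control wells and 100% = reference inhibitor control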
FN deposit inh: fibronectin deposition inhibition. AH1F fibroblasts, Alexa488-fibronectin deposition fluorescence, overnight. inhibition, % at 12.6 µM. actives 0.086% (n = 350,000). AID 743247;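 active means mean inhibition across replicates of 30% or more, regardless of how many single replicates reach that level; inconclusive means mean under 30% yet at least half of replicates reach 30%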;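 further: positive control wells lacked labelled fibronectin entirely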
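Test system: AH1F fibroblast monolayer depositing Alexa488-labelled fibronectin into matrix. Input: 10000 cells per well. Technique: fluorescence, ex 485 nm, em 525 nm. Buffer or medium: DMEM plus 2% serum, read in PBS. Timing: 1 h cell adhesion before compound, then overnight fibronectin incubation. Compound: single dose, pinned. Read-out basis: inhibition from reduced deposited-fibronectin fluorescence.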
aSyn 5UTR inh: 5' untranslated region of α-synuclein, MLPCN primary screen | AID 1813 | inhibition, % (tested at 7.5 µM) | alpha-synuclein 5'UTR reporter, inhibitor activity | actives 0.82% (n = 300,000); in the data active means inhibition above about 60%; inconclusive means no clear call, values can overlap the other calls;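 further: H4 neuroglioblastoma cells stably carrying SNCA 5'UTR luciferase fusion; 0% = DMSO wells and 100% = positive control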
EWS-Fli block: EWS/Fli transcriptional activity inhibition | A673 NR0B1-luciferase reporter, viability-normalised | inhibition, % at 12.6 µM | actives 0.67% (n = 350,000);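 active means mean inhibition of at least 50% after viability correction, with every replicate also passing that limit; inconclusive means mean reaches 50% but only one of two replicates passes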;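 further: firefly luciferase signal divided by Alamar Blue viability fluorescence both relative to DMSO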
The depositor's hits bear a star; ? = inconclusive; nt = no result given. This is a sample that favours compounds with a hit; in the whole collection about 2.1% have one here.

SMILES	Shn3 3UTR inh	PAX8 reporter	EBV LMP1 NFkB	FN deposit inh	aSyn 5UTR inh	EWS-Fli block
C=CCN(C(=O)Cc1cccs1)c1nc(-c2ccc(S(C)(=O)=O)cc2)cs1	23	37	-12	0	-27	-46
CC1(C(=O)NCc2cccc(C(F)(F)F)c2)CCN1Cc1ccc(-c2ccccc2)o1 (stereo unspecified)	30	74*	nt	4	nt	12
O=C(N/N=C/c1c(O)ccc2ccccc12)c1ccc[n+](CCO)c1	13	9	13	-1	-4	0
O=C(/C=C/c1ccncc1)c1ccc(NC(=O)c2ccccc2F)cc1	89*	nt	10	nt	nt	nt
Cc1ccc(C(=O)CCS(=O)(=O)c2ccc(F)cc2)cc1	9	11	5	3	-12	nt
O=S(=O)(c1ccccc1)N1CC2(C1)[C@@H](c1ccccc1)[C@@H](CO)N2CC1CC1	nt	nt	nt	16	nt	nt
CCOc1ccc(C(=O)Nc2nnc(SCC(=O)NCC3CCCO3)s2)cc1 (stereo unspecified)	7	-10	61*	6	76*	65*
Cc1ccc(Nc2nc(NCc3ccco3)c3ccccc3n2)cc1	96*	16	-11	12	-139	-22
CCN1/C(=C/c2ccc3cc(C)ccc3[n+]2C)Sc2ccc3sccc3c21	91*	100*	23	-3	nt	53*
Brc1cc2c(cc1Br)OCCOCCOCCOCCO2	0	10	-1	nt	-13	3
Cc1occc1C(=O)N/N=C/c1c(O)ccc2ccccc12	65	22	6	8	54	-39
CN1[C@H](C(=O)Nc2ccccc2)[C@@H](CO)[C@@H]2Cn3c(ccc(-c4ccc(F)cc4)c3=O)[C@@H]21	nt	nt	nt	nt	nt	-1
CCCn1c2ccccc2c2nnc(SCC(=O)OC)nc21	9	nt	-2	-10	16	nt
COc1ccccc1S(=O)(=O)N(C)C[C@@H]1Oc2cc(C#CCC3CCCC3)ccc2S(=O)(=O)N([C@@H](C)CO)C[C@@H]1C	nt	76*	nt	2	nt	10
O=C(C[C@H]1C=C[C@H](NC(=O)CCN2CCCCC2)[C@@H](CO)O1)Nc1ccc(-c2ccccc2)cc1	nt	-4	nt	-2	nt	-9
Cn1cc(C(=O)N/N=C/c2c(O)ccc3ccccc23)ccc1=O	91*	59	62*	16	96*	4
O=C(c1ccccn1)N1CC(=O)N2[C@H](C1)[C@H](c1ccc(C#CC3CCCC3)cc1)[C@@H]2CO	nt	-3	nt	nt	nt	9
Cc1ccc(S(=O)(=O)N(C)C[C@H]2OCCCC[C@H](C)Oc3ccc(NC(=O)Nc4ccc(C(F)(F)F)cc4)cc3C(=O)N([C@@H](C)CO)C[C@@H]2C)cc1	nt	0	nt	-21	nt	4
O=C(CCl)N1CCN(S(=O)(=O)c2ccc3ccccc3c2)CC1	4	3	2	8	2	60*
CC(=O)N1CC2(C1)[C@H](c1ccc(-c3cccc(F)c3)cc1)[C@H](CO)N2CC1CC1	nt	nt	nt	9	nt	-6
O=C(C[C@@H]1C=C[C@H](NC(=O)Cc2ccccn2)[C@H](CO)O1)NCCc1ccccc1	nt	nt	nt	nt	nt	-8
COc1cccc(-c2ccc([C@H]3[C@@H](CO)N4C(=O)CN(C(=O)C5CCCC5)C[C@@H]34)cc2)c1	nt	-10	nt	-14	nt	-6
CCCCN(CC)CCNC(=O)c1cc2c(-c3ccc(Cl)cc3)nn(C)c2s1	-14	18	-32	-5	79*	22
Nc1c(C(=O)Nc2cccc(C(=O)O)c2)sc2nc3c(cc12)CCCC3	32	85*	57*	-3	77*	85*
COc1cc(C(=O)N/N=C/c2ccsc2C)cc(OC)c1OC	10	nt	14	nt	92*	nt
C[C@@H]1CN([C@@H](C)CO)C(=O)Cc2cc(NC(=O)Nc3ccc(C(F)(F)F)cc3)ccc2O[C@H]1CN(C)Cc1ccc(Cl)c(Cl)c1	nt	104*	nt	-11	nt	67*
COc1ccc(S(=O)(=O)N(C)C[C@H]2OCCCC[C@@H](C)Oc3ccc(NS(=O)(=O)c4ccccc4)cc3C(=O)N([C@@H](C)CO)C[C@@H]2C)cc1	nt	2	nt	-5	nt	-1
Cc1cccc(NC(=O)CNC(=O)Cn2ncc(Cl)c(Cl)c2=O)c1C	46	nt	-57	nt	nt	nt
O=C(C[C@H]1C[C@H]2c3cc(NC(=O)C4CCOCC4)ccc3O[C@H]2[C@H](CO)O1)NCC1CC1	nt	-5	nt	-1	nt	1
